From ChEMBL document CHEMBL5674868, “Cancer Cells Hijack PRC2 to Modify Multiple Cytokine Pathways” (PLoS One, 2015)
The source made the active and inactive calls. The calls are words filed in the database; no cut-off is given here.

Assays:
Format in all cases: cell-based
[1] = target: Histone-lysine N-methyltransferase EZH2 (Homo sapiens) (UniProt Q15910); experiment: Inhibition of EZH2 in human HeLa cells assessed as decrease in H3K27me3 levels at 2 uM after 6 hrs by Western blot analysis
[2] = target: Histone-lysine N-methyltransferase EZH2 (Homo sapiens) (UniProt Q15910); experiment: Inhibition of EZH2 in human MCF7 cells assessed as decrease in H3K27me3 levels at 2 uM after 6 hrs by Western blot analysis
[3] = target: Histone-lysine N-methyltransferase EZH2 (Homo sapiens) (UniProt Q15910); experiment: Inhibition of EZH2 in human A549 cells assessed as decrease in H3K27me3 levels at 2 uM after 6 hrs by Western blot analysis
[4] = target: Histone-lysine N-methyltransferase EZH2 (Homo sapiens) (UniProt Q15910); experiment: Inhibition of EZH2 in human AsPC1 cells assessed as decrease in H3K27me3 levels at 2 uM after 6 hrs by Western blot analysis
[5] = target: Histone-lysine N-methyltransferase EZH2 (Homo sapiens) (UniProt Q15910); experiment: Inhibition of EZH2 in human HeLa cells assessed as increase in IFN-gamma-induced SUZ12-repressed ISGs mRNA level after 6 hrs by RT-PCR analysis
Summary of the method: (§1)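 Cells were treated for two four-day cycles with 2 μM GSK343 or UNC1999, then left untreated or stimulated with human IFNγ for 6 h. mRNA was measured by reverse transcription quantitative PCR and normalized to β-actin. Three biological replicates were run per treatment group.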

[6] = target: Histone-lysine N-methyltransferase EZH2 (Homo sapiens) (UniProt Q15910); experiment: Inhibition of EZH2 in human MCF7 cells assessed as increase in IFN-gamma-induced SUZ12-repressed ISGs mRNA level after 6 hrs by RT-PCR analysis
Summary of the method: (§2)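 Cells pretreated for two 4-day cycles with 2 µM GSK343 or UNC1999, then left unstimulated or given human IFNγ for 6 h. RNA reverse-transcribed and measured by quantitative PCR, normalized to β-actin. Three biological replicates per treatment group.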

[7] = target: Histone-lysine N-methyltransferase EZH2 (Homo sapiens) (UniProt Q15910); experiment: Inhibition of EZH2 in human A549 cells assessed as increase in IFN-gamma-induced SUZ12-repressed ISGs mRNA level after 6 hrs by RT-PCR analysis; summary of the method: as §1
[8] = target: Histone-lysine N-methyltransferase EZH2 (Homo sapiens) (UniProt Q15910); experiment: Inhibition of EZH2 in human ASPC1 cells assessed as increase in IFN-gamma-induced SUZ12-repressed ISGs mRNA level after 6 hrs by RT-PCR analysis; summary of the method: as §1
[9] = target: Histone-lysine N-methyltransferase EZH2 (Homo sapiens) (UniProt Q15910); experiment: Inhibition of EZH2 in human ASPC1 cells assessed as effect on PITX2 mRNA level after 6 hrs by RT-PCR analysis; summary of the method: as §1
[10] = target: Histone-lysine N-methyltransferase EZH2 (Homo sapiens) (UniProt Q15910); experiment: Inhibition of EZH2 in human MCF7 cells assessed as effect on PITX2 mRNA level after 6 hrs by RT-PCR analysis; summary of the method: as §2
[11] = target: Histone-lysine N-methyltransferase EZH2 (Homo sapiens) (UniProt Q15910); experiment: Inhibition of EZH2 in human A549 cells assessed as effect on PITX2 mRNA level after 6 hrs by RT-PCR analysis; summary of the method: as §1
[12] = target: Histone-lysine N-methyltransferase EZH2 (Homo sapiens) (UniProt Q15910); experiment: Inhibition of EZH2 in human HeLa cells assessed as effect on PITX2 mRNA level after 6 hrs by RT-PCR analysis; summary of the method: as §1
[13] = target: Histone-lysine N-methyltransferase EZH2 (Homo sapiens) (UniProt Q15910); experiment: Inhibition of EZH2 in human ASPC1 cells assessed as effect on HPRT mRNA level after 6 hrs by RT-PCR analysis; summary of the method: as §1
[14] = target: Histone-lysine N-methyltransferase EZH2 (Homo sapiens) (UniProt Q15910); experiment: Inhibition of EZH2 in human MCF7 cells assessed as effect on HPRT mRNA level after 6 hrs by RT-PCR analysis; summary of the method: as §1
[15] = target: Histone-lysine N-methyltransferase EZH2 (Homo sapiens) (UniProt Q15910); experiment: Inhibition of EZH2 in human A549 cells assessed as effect on HPRT mRNA level after 6 hrs by RT-PCR analysis; summary of the method: as §1
[16] = target: Histone-lysine N-methyltransferase EZH2 (Homo sapiens) (UniProt Q15910); experiment: Inhibition of EZH2 in human HeLa cells assessed as effect on HPRT mRNA level after 6 hrs by RT-PCR analysis; summary of the method: as §1
[17] = target: Histone-lysine N-methyltransferase EZH2 (Homo sapiens) (UniProt Q15910); experiment: Inhibition of EZH2 in human ASPC1 cells assessed as effect on IRF1 mRNA level after 6 hrs by RT-PCR analysis; summary of the method: as §1
[18] = target: Histone-lysine N-methyltransferase EZH2 (Homo sapiens) (UniProt Q15910); experiment: Inhibition of EZH2 in human MCF7 cells assessed as effect on IRF1 mRNA level after 6 hrs by RT-PCR analysis; summary of the method: as §1
[19] = target: Histone-lysine N-methyltransferase EZH2 (Homo sapiens) (UniProt Q15910); experiment: Inhibition of EZH2 in human A549 cells assessed as effect on IRF1 mRNA level after 6 hrs by RT-PCR analysis; summary of the method: as §1
[20] = target: Histone-lysine N-methyltransferase EZH2 (Homo sapiens) (UniProt Q15910); experiment: Inhibition of EZH2 in human HeLa cells assessed as effect on IRF1 mRNA level after 6 hrs by RT-PCR analysis; summary of the method: as §1
[21] = target: Histone-lysine N-methyltransferase EZH2 (Homo sapiens) (UniProt Q15910); experiment: Inhibition of EZH2 in human ASPC1 cells assessed as effect on PITX2 mRNA level after 6 hrs by RT-PCR analysis in presence of IFN-gamma; summary of the method: as §1
[22] = target: Histone-lysine N-methyltransferase EZH2 (Homo sapiens) (UniProt Q15910); experiment: Inhibition of EZH2 in human MCF7 cells assessed as effect on PITX2 mRNA level after 6 hrs by RT-PCR analysis in presence of IFN-gamma; summary of the method: as §2
[23] = target: Histone-lysine N-methyltransferase EZH2 (Homo sapiens) (UniProt Q15910); experiment: Inhibition of EZH2 in human A549 cells assessed as effect on PITX2 mRNA level after 6 hrs by RT-PCR analysis in presence of IFN-gamma; summary of the method: as §1
[24] = target: Histone-lysine N-methyltransferase EZH2 (Homo sapiens) (UniProt Q15910); experiment: Inhibition of EZH2 in human HeLa cells assessed as effect on PITX2 mRNA level after 6 hrs by RT-PCR analysis in presence of IFN-gamma; summary of the method: as §1
[25] = target: Histone-lysine N-methyltransferase EZH2 (Homo sapiens) (UniProt Q15910); experiment: Inhibition of EZH2 in human ASPC1 cells assessed as effect on HPRT mRNA level after 6 hrs by RT-PCR analysis in presence of IFN-gamma; summary of the method: as §1
[26] = target: Histone-lysine N-methyltransferase EZH2 (Homo sapiens) (UniProt Q15910); experiment: Inhibition of EZH2 in human MCF7 cells assessed as effect on HPRT mRNA level after 6 hrs by RT-PCR analysis in presence of IFN-gamma; summary of the method: as §1
[27] = target: Histone-lysine N-methyltransferase EZH2 (Homo sapiens) (UniProt Q15910); experiment: Inhibition of EZH2 in human A549 cells assessed as effect on HPRT mRNA level after 6 hrs by RT-PCR analysis in presence of IFN-gamma; summary of the method: as §1

Histone-lysine N-methyltransferase EZH2 (Homo sapiens), sequence (Q15910 whole entry, looked up): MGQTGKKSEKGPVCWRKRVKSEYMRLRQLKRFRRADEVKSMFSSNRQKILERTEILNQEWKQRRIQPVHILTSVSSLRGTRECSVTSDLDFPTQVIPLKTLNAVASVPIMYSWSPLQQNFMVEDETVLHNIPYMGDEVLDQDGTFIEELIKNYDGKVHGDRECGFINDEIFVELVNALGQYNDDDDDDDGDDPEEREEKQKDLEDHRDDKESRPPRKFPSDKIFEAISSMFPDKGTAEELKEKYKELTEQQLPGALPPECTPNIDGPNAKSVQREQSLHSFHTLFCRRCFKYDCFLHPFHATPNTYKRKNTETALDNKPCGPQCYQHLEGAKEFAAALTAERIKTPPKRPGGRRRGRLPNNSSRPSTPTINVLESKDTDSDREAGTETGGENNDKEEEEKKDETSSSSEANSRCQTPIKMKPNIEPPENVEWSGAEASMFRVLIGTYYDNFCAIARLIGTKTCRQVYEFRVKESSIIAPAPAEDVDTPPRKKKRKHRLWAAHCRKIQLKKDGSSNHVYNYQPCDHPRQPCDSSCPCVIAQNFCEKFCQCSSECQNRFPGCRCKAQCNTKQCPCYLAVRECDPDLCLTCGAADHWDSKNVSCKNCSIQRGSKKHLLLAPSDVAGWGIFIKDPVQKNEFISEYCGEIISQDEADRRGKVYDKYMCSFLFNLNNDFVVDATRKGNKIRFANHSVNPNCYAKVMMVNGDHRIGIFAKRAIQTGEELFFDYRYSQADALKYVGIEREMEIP

`CCCc1cc(C)[nH]c(=O)c1CNC(=O)c1cc(-c2ccc(N3CCN(C(C)C)CC3)nc2)cc2c1cnn2C(C)C` was tested, and the inhibition [1] was “Active”, the inhibition [2] was “Active” and the inhibition [3] was “Active”. For the same compound, the inhibition [4] was “Active”, the inhibition [5] was “Active” and the inhibition [6] was “Active”. For the same compound, the inhibition [7] was “Active”, the inhibition [8] was “Active” and the inhibition [9] was “inactive”. The inhibition [10] was “inactive”, the inhibition [11] was “inactive” and the inhibition [12] was “inactive”. For the same compound, the inhibition [13] was “inactive”, the inhibition [14] was “inactive” and the inhibition [15] was “inactive”. The inhibition [16] was “inactive”, the inhibition [17] was “inactive” and the inhibition [18] was “inactive”. The inhibition [19] was “inactive”, the inhibition [20] was “inactive” and the inhibition [21] was “inactive”. For the same compound, the inhibition [22] was “inactive”, the inhibition [23] was “inactive” and the inhibition [24] was “inactive”. The inhibition [25] was “inactive”, the inhibition [26] was “inactive” and the inhibition [27] was “inactive”.
